Laboratory results from ChEMBL document CHEMBL1124448, “Comparison of the biological effects of selected 5,8-dideazafolate analogues with their 2-desamino counterparts” (J Med Chem, 1989).

Key:
[1] = test system: L1210; assay: Inhibition of the growth of methotrexate resistant L1210 leukemia/R 81 cells in culture; format: functional, cell-based; details: Mus musculus
Summary of the method: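 MTT viability assay, 48 h. Log-phase cells were plated at […] onto serial drug dilutions in RPMI 1640 with 10% fetal bovine serum, in 8% CO2, humidified. MTT (5 mg/mL stock) was added for 3 h and the formazan dissolved in 0.04 N HCl/2-propanol. A570 was read within 1 h. Each plate carried no-drug control and no-cell blank rows. IC50 determined.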

[2] = test system: L1210; assay: Inhibition of the growth of methotrexate sensitive L1210 leukemia/S cells in culture; format: functional, cell-based; details: Mus musculus
Summary of the method: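 MTT viability assay, 48 h. MTT (5 mg/mL stock) was added for 3 h and the formazan dissolved in 0.04 N HCl/2-propanol. A570 was read within 1 h. Each plate carried no-drug control and no-cell blank rows. IC50 determined.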

[3] = biological target: Thymidylate synthase (Mus musculus, UniProt P07607); assay: Inhibition of L1210 leukemia thymidylate synthase (TS) enzyme; details: read-out: I50
Sequence of Thymidylate synthase (P07607 whole entry): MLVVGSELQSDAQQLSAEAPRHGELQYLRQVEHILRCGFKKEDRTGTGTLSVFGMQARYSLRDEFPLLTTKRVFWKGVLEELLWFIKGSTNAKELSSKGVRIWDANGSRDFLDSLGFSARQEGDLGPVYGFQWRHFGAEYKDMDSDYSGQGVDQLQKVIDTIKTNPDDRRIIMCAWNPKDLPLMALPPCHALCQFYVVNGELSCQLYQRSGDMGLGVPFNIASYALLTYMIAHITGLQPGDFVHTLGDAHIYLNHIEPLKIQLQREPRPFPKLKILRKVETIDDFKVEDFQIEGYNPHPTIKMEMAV

Compound | IC50 [1] | IC50 [2] | IC50 [3]
C#CCN(Cc1ccc2[nH]c(N)nc(=O)c2c1)c1ccc(C(=O)NC(CCC(=O)O)C(=O)O)cc1 (stereo not given) | 116 µM | – | –
O=C(O)CCC(NC(=O)c1ccc(SCc2ccc3ncnc(O)c3c2)cc1)C(=O)O (stereo not given) | > 200 µM | 1.3 µM | 13.8 µM
Nc1nc(O)c2cc(COc3ccc(C(=O)NC(CCC(=O)O)C(=O)O)cc3)ccc2n1 (stereo not given) | 39 µM | 1.2 µM | –
Nc1nc(=O)c2cc(CSc3ccc(C(=O)NC(CCC(=O)O)C(=O)O)cc3)ccc2[nH]1 (stereo not given) | > 200 µM | 7.6 µM | –
C#CCN(Cc1ccc2ncnc(O)c2c1)c1ccc(C(=O)NC(CCC(=O)O)C(=O)O)cc1 (stereo not given) | 75 µM | 0.27 µM | –
CN(Cc1cnc2nc(N)nc(N)c2n1)c1ccc(C(=O)N[C@@H](CCC(=O)O)C(=O)O)cc1 [METHOTREXATE] | 186 µM | 0.0044 µM | –
Nc1nc(=O)c2cc(NCc3ccc(C(=O)NC(CCC(=O)O)C(=O)O)cc3)ccc2[nH]1 (stereo not given) | > 200 µM | 3.2 µM | –
O=C(O)CCC(NC(=O)c1ccc(CNc2ccc3ncnc(O)c3c2)cc1)C(=O)O (stereo not given) | > 200 µM | 0.53 µM | 25 µM
O=C(O)CCC(NC(=O)c1ccc(OCc2ccc3ncnc(O)c3c2)cc1)C(=O)O (stereo not given) | > 200 µM | 0.28 µM | 49 µM
